Positions count from the first letter of the chain named. The source made the active and inactive calls. The rule behind the calls is not given here.
Key:
[1] = target: T1, Ubiquitin-conjugating enzyme E2 T (Homo sapiens) (UniProt Q9NPD8); assay: Inhibition of full length N-terminal 6xHis-Smt3 tagged human Ube2T expressed in Escherichia coli BL21(DE3) assessed as FANCD2 ubiquitination after 15 mins in presence of fluorescently-labeled Ub/recombinant human E1/ATP by fluorescence assay
T1 sequence (whole entry): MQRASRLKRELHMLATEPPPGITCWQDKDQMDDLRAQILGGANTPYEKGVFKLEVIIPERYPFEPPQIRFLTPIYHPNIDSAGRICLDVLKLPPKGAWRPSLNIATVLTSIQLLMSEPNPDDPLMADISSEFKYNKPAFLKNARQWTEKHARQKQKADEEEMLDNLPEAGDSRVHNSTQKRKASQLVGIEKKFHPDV
In short: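 Ube2T-driven FANCD2 monoubiquitination with E1, FANCL and fluorescently labelled ubiquitin, tested as a four-point titration. Gels were fluorescence-scanned, and the integrated intensity of the monoubiquitinated FANCD2 band was normalized to DMSO reactions. Three independent experiments, plotted as mean ± range.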

[2] = tested on: T2, Ubiquitin-conjugating enzyme E2 T (Homo sapiens), Q9NPD8 [P73K]; assay: Binding affinity to full length recombinant N-terminal 6xHis-Smt3 tagged human Ube2T P73K mutant expressed in Escherichia coli BL21(DE3) by ITC
T2 sequence (whole entry): T1 sequence (whole entry) with P73K

[3] = target: T1, Ubiquitin-conjugating enzyme E2 T (Homo sapiens); assay: Binding affinity to [1H-15N]-labeled N-terminal 6xHis-Smt3 tagged human Ube2T (1 to 154 residues) expressed in Escherichia coli BL21(DE3) by chemical shift perturbation assay
[4] = target: T1, Ubiquitin-conjugating enzyme E2 T (Homo sapiens); assay: Inhibition of full length N-terminal 6xHis-Smt3 tagged human Ube2T expressed in Escherichia coli BL21(DE3) assessed as FANCD2 ubiquitination at 2.5 mM after 15 mins in presence of fluorescently-labeled Ub/recombinant human E1/FANCL in 0.05% Tween20 containing buffer by fluorescence assay
[5] = target: Ubiquitin-conjugating enzyme E2 D3 (Homo sapiens) (UniProt P61077); assay: Inhibition of UbcH5c (unknown origin) assessed as RNF4 ubiquitination at 2.5 mM after 15 mins in presence of fluorescently-labeled […] by fluorescence assay
[6] = target: T3, Ubiquitin-conjugating enzyme E2 T (Homo sapiens, UniProt Q9NPD8); assay: Binding affinity to full length N-terminal 6xHis-Smt3 tagged human Ube2T expressed in Escherichia coli BL21(DE3) by ITC
T3 sequence (Q9NPD8 whole entry): T1 sequence (whole entry)

Ubiquitin-conjugating enzyme E2 D3 (Homo sapiens), sequence (P61077 whole entry, looked up): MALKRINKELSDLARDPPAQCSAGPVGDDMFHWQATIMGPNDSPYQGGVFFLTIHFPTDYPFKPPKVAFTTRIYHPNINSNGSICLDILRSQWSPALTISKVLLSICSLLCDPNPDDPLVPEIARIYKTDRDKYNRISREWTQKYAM

Compound	inhibition [1]	Activity [2]	Activity [3]	inhibition [4]	inhibition [5]	Kd [6] [µM]
Nc1nc(-c2ccccc2)cs1	Dose-dependent effect	Active	Dose-dependent effect	Active	inactive	
NC(=O)C1CCCc2c1[nH]c1ccc(Cl)cc21 (configuration not stated)	Dose-dependent effect	Active	Dose-dependent effect	Active	inactive	
NCc1nc2ccccc2s1	Dose-dependent effect		Dose-dependent effect	Active	inactive	1300
N#Cc1cc(-c2ccccc2)oc1N			Dose-dependent effect			
NC(=O)c1ccc(-c2ccccn2)s1			Dose-dependent effect			

— ChEMBL document CHEMBL4043089, “Allosteric Targeting of the Fanconi Anemia Ubiquitin-Conjugating Enzyme Ube2T by Fragment Screening” (J Med Chem, 2017)
